Measured values as given in ChEMBL document CHEMBL3244156, “Analgesic and tranquilizing activity of 5,8-disubstituted 1-tetralone Mannich bases” (1977).
Active and inactive are the calls of the source. No cut-off for these calls is given here.

What was measured:
Rattus norvegicus [1] = test: Analgesic activity in rat assessed as median foot shock required to elicit flinch-jump at 17.8 mg/kg, po after 2 hrs; assay type: functional
Canis familiaris = test: Analgesic activity in dog assessed as rippling of skin at 1.62 mg/kg, sc after 2 hrs by radiant heat assay; assay type: functional, Canis lupus familiaris; conditions: route subcutaneous
Procedure, shortened: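 Dogs held in a harness with a shaved mid-back patch placed under a concealed radiant heat source. Endpoint is the latency from heat onset to skin "rippling". Baseline latency measured in each dog, then retested at 0.5 and 2 h after dosing. Result expressed as % of control.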

Mus musculus [2] = test: Analgesic activity in mouse at 10 mg/kg, ip after 2 hrs by hot plate assay; assay type: functional; conditions: route intraperitoneal
Procedure, shortened: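 Mice dropped into a glass cylinder on an aluminum plate held at 57 °C. Timed from foot contact to first hind-foot flick, with a 10-s limit. Observed 0.5 and 2 h after treatment. Value is % of mice failing to react within the limit. At least ten mice per dose.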

Mus musculus [3] = test: Analgesic activity in mouse assessed as tail-flick latency period at 10 mg/kg, ip after 2 hrs by tail flick test; assay type: functional; conditions: route intraperitoneal
Rattus norvegicus [4] = species: Rattus norvegicus; test: Induction of tolerance development in rat assessed as median foot shock required to elicit flinch-jump; assay type: functional, organism-based

CN1CC[C@]23c4c5ccc(O)c4O[C@H]2[C@@H](O)C=C[C@H]3[C@H]1C5 [MORPHINE]
Activity (Rattus norvegicus [1]): 1.2% | Activity (Canis familiaris): 155% | Activity (Mus musculus [2]): 70% | Activity (Mus musculus [3]): 80% | Activity (Rattus norvegicus [4]): Active
